The text below walks through data of ChEMBL document CHEMBL4825756, “New Design Rules for Developing Potent Cell-Active Inhibitors of the Nucleosome Remodeling Factor (NURF) via BPTF Bromodomain Inhibition” (J Med Chem, 2021).

Active and inactive are the calls of the source. The rule behind the calls is not given here.

The target in assay [1] is T1, Bromodomain-containing protein 4 (Homo sapiens, UniProt O60885). Nature of the assay: Inhibition of HIS9-tagged BRD4 (unknown origin) expressed in Escherichia coli BL21 (DE3) cells incubated for 30 mins by AlphaScreen assay. On the technique in general: Alpha assays give light when donor and acceptor beads are brought close together.
Assay [2] has as its target T2, Histone acetyltransferase KAT2B (Homo sapiens, UniProt Q92831). Nature of the assay: Binding affinity to 5FW-labeled PCAF (unknown origin) expressed in Escherichia coli BL21 (DE3) cells at 7.4 to 200 uM by PrOF NMR analysis. The note with it: dose 7.4-200 µM. Summed up:
(§1)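 Protein-observed 19F NMR with 5-fluorotryptophan-labelled protein. Each ligand is titrated and the change in chemical shift relative to a control sample is plotted against ligand concentration to give a binding isotherm. Kd is taken from a fit to the quadratic binding equation, which uses total ligand and total protein concentrations.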
Target sequence in this assay (Q92831 whole entry, looked up): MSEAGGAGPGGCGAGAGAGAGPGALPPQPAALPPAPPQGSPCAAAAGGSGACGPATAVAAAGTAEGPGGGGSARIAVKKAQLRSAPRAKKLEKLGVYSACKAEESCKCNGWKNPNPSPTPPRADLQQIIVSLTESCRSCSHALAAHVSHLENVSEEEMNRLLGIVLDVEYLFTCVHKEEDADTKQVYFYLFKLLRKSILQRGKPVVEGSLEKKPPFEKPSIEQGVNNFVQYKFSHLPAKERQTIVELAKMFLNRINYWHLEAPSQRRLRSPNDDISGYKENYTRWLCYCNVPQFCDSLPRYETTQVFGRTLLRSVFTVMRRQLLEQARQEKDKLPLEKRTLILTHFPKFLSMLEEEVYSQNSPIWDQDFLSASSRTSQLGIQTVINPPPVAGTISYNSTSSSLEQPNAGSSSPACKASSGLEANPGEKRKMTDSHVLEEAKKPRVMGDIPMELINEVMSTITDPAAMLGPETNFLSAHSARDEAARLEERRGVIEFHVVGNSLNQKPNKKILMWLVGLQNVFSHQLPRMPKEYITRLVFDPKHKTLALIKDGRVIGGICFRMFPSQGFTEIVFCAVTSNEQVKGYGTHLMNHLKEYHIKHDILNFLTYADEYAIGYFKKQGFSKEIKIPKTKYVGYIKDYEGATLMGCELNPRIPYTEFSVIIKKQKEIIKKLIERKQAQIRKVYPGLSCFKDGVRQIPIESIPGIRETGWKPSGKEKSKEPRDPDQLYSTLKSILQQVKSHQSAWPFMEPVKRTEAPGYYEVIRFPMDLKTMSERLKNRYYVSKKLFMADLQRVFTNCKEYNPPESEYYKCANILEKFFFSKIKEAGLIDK

The target in assay [3] is Chromatin remodeling regulator CECR2 (Homo sapiens) (UniProt Q9BXF3). The assay is described as follows: Binding affinity to 5FW-labeled CECR2 (unknown origin) expressed in Escherichia coli BL21 (DE3) cells at 7.4 to 200 uM by PrOF NMR analysis. The following applies: dose 7.4-200 µM. In a few lines:
as §1

For assay [4] the target is unchanged. Nature of the assay: Inhibition of CECR2 (unknown origin) at 140 nM by BROMOscan method relative to control.
The target in assay [5] is Histone acetyltransferase KAT2A (Homo sapiens) (UniProt Q92830). Nature of the assay: Inhibition of GCN5L2 (unknown origin) at 140 nM by BROMOscan method relative to control.
The target in assay [6] is T1, Bromodomain-containing protein 4. Nature of the assay: Binding affinity to BRD4 BD1 (unknown origin) by BROMOscan method.
The subject of assay [7] is 4T1. Nature of the assay: Growth inhibition of mouse 4T1 cells assessed as reduction cell viability 2.5 to 8 uM in presence of doxorubicin incubated for 4 days by MTS assay relative to control. The note with it: dose 2.5-8 µM, time 4.0 day. Format: functional, cell-based. In a few lines:
(§2)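 Mouse 4T1 breast cancer cells in DMEM with 10% FBS, 2 mM glutamine and penicillin-streptomycin, 4000 cells/well, adhered overnight. Three inhibitor doses, chosen from toxicity curves, given for 4 days alone or with 50 nM doxorubicin, also in shRNA BPTF-knockdown cells. MTS absorbance read at 490 nm; fraction survival scaled to untreated cells (1.0) and blank (0.0); N=3, mean ± SEM.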
On the technique in general: Tetrazolium dyes change colour on reduction, which living cells bring about.

Assay [8] addresses Nucleosome-remodeling factor subunit BPTF (Homo sapiens, UniProt Q12830). The assay is described as follows: Binding affinity to 5FW-labeled BPTF (unknown origin) expressed in Escherichia coli BL21 (DE3) cells by PrOF NMR analysis.
The target of assay [9] is T2, Histone acetyltransferase KAT2B. Nature of the assay: Binding affinity to PCAF (unknown origin) by BROMOscan method.
Target sequence in this assay (Q92831 whole entry): as the sequence (Q92831 whole entry, looked up) above
The target in assay [10] is T3, Bromodomain-containing protein 9 (Homo sapiens, UniProt Q9H8M2).
T3 sequence (Q9H8M2 whole entry): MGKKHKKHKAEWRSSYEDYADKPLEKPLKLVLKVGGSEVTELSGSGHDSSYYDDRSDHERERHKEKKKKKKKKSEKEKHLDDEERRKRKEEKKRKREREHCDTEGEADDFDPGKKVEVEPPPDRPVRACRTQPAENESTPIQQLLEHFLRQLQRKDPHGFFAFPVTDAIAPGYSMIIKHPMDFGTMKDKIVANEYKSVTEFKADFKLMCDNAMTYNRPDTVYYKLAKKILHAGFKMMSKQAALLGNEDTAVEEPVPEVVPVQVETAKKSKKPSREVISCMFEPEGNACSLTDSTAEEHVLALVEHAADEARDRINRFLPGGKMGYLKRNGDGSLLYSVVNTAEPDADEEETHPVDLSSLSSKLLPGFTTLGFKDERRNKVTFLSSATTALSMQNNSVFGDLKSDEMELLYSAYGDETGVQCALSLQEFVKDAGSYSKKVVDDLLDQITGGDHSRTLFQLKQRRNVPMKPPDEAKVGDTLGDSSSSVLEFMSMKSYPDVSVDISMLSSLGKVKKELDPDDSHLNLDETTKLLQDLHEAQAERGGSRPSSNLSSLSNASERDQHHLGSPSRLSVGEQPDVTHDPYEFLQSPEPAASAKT
The assay is described as follows: Binding affinity to BRD9 (unknown origin) by BROMOscan method.

For assay [11], the system named is 4T1. The assay is described as follows: Growth inhibition of mouse 4T1 cells assessed as reduction cell viability 5 to 15 uM in presence of doxorubicin incubated for 4 days by MTS assay relative to control. It counts as functional, cell-based. The following applies: dose 5-15 µM, time 4.0 day. In a few lines: as §2
The subject of assay [12] is EpH4. The assay is described as follows: Upregulation of sfn mRNA in mouse EpH4 cells at 5 uM after 24 hrs by qRT-PCR analysis. Format: functional, cell-based. Summed up: (§3)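 Murine Eph4 mammary epithelial cells were treated at 5 μM for 24 h and harvested in trizol. Transcripts were quantified by SYBR Green qPCR. Group differences were tested by one-way ANOVA at p<0.05.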
A general note: Quantitative PCR measures a nucleic acid by following its amplification.

The test system of assay [13] is EpH4. Nature of the assay: Upregulation of sprr1a mRNA in mouse EpH4 cells at 5 uM after 24 hrs by qRT-PCR analysis. It counts as functional, cell-based. Summed up:
as §3

Assay [14] has as its system EpH4. Nature of the assay: Upregulation of Myc mRNA in mouse EpH4 cells at 5 uM after 24 hrs by qRT-PCR analysis. Format: functional, cell-based. In a few lines:
as §3

Assay [15] has as its system 4T1. Nature of the assay: Growth inhibition of mouse 4T1 cells BPTF knock down assessed as reduction cell viability 15 uM in presence of doxorubicin incubated for 4 days by MTS assay relative to control. It counts as functional, cell-based. The following applies: time 4.0 day. Summed up: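 4T1 cells with shRNA BPTF knockdown, grown in DMEM with 10% FBS, 2 mM glutamine and pen-strep, were seeded at 4000/well and allowed to adhere overnight. They were treated 4 days in complete medium with one of three inhibitor doses chosen from toxicity curves, combined with 50 nM doxorubicin. MTS absorbance was read at 490 nm. Fraction survival was set against untreated cells (1.0) and blank (0.0).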

Chromatin remodeling regulator CECR2 (Homo sapiens), sequence (Q9BXF3 whole entry, looked up): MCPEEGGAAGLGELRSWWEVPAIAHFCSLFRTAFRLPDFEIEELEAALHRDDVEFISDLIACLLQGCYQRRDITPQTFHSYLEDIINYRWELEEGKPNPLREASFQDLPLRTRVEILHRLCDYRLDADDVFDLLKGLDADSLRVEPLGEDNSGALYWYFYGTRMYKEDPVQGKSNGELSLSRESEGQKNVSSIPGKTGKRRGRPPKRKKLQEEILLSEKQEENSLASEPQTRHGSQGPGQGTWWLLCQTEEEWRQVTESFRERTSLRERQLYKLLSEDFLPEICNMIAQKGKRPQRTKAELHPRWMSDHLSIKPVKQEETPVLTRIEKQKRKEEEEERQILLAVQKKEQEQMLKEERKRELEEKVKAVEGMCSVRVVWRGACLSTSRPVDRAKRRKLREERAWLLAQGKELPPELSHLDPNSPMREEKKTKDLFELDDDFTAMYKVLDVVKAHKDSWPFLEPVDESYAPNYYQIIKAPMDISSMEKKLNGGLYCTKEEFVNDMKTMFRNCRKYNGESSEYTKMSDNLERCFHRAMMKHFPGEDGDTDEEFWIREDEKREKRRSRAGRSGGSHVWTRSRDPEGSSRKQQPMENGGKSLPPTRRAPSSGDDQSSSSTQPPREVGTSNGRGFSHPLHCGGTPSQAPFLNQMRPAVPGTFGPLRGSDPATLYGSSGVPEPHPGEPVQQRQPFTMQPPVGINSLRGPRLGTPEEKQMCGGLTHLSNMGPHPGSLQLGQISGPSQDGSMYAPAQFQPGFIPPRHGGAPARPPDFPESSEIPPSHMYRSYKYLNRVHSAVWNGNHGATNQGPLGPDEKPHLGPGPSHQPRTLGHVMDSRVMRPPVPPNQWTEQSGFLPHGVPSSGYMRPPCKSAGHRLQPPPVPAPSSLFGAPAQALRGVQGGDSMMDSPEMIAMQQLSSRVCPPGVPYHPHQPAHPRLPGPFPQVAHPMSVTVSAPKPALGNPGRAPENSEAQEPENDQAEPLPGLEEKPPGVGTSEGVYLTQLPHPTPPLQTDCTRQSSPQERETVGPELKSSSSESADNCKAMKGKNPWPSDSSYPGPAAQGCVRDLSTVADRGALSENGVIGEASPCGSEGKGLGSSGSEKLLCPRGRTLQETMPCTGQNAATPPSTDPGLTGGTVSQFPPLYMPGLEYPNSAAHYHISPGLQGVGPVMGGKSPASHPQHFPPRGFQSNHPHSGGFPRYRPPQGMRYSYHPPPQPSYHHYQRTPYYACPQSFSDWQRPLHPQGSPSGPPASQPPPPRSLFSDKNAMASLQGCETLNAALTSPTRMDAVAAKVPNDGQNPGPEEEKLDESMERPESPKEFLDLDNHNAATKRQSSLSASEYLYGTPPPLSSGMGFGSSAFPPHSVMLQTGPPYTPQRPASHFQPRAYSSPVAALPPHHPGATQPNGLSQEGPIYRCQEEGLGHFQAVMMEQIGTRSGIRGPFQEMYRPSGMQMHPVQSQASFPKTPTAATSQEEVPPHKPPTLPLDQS
Histone acetyltransferase KAT2A (Homo sapiens), sequence (Q92830 2-837 limits assumed): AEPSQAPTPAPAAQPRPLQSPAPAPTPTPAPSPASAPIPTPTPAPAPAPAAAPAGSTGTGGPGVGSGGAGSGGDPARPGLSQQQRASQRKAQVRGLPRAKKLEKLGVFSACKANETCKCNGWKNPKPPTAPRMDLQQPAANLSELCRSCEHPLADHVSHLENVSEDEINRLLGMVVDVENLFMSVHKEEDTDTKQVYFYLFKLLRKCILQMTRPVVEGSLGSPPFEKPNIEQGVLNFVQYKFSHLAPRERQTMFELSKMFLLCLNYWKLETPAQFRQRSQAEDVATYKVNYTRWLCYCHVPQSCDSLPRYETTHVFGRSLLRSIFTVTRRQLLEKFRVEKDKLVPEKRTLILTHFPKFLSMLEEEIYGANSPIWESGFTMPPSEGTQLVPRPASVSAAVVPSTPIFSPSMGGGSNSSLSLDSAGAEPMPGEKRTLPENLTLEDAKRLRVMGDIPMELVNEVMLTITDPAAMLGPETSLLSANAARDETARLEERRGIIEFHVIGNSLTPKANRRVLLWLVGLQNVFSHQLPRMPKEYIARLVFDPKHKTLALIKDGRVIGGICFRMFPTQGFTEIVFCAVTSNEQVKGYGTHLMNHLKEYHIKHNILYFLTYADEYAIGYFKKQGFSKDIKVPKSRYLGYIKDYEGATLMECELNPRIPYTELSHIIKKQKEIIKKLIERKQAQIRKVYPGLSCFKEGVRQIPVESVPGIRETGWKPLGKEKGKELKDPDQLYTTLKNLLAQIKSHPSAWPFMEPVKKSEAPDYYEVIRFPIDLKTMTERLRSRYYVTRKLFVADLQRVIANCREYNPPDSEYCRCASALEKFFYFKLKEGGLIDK

In the case of `Cn1ncc(Nc2ccc(CCN)cc2)c(Cl)c1=O`, the IC50 in assay [1] (read-out: IC50) was 31000 nM. The result in assay [2] and in assay [3] was Active. The inhibition result in [4] and in assay [5] was “Active” each time. The Kd in assay [6] is 2200 nM. Also, the “growth inhibition (GI)” value with 4T1 [7] is “Active”.
Consider `CC(C)n1ncc(Nc2ccc(CN)cc2)c(Cl)c1=O`, for which the IC50 entry in [1] is on record as “Not Active”.
`CN(C)CCCOc1ccc(-c2cc(NCCCn3cccn3)nc(S(C)(=O)=O)n2)cc1` gave a Kd in assay [8] of 120000 nM.
`CN(C)CCCc1ccc(Nc2cnn(C)c(=O)c2Cl)cc1`: the Kd in assay [9] amounted to 370 nM; in assay [10], 230 nM.
For `Cn1ncc(Nc2ccc(CCN)cc2)c(Br)c1=O` the same measures were 14 nM and 0.24 nM.
As to `CN(C)CCc1ccc(Nc2cnn(C)c(=O)c2Cl)cc1`, in the assay on 4T1 [11], the “growth inhibition (GI)” value was “Active”. The outcome in the assay on EpH4 [12] was Active. In addition, the result in the assay on EpH4 [13] and in the assay with EpH4 [14] was inactive.
With `COC(=O)c1cccc(NC(=O)N[C@H]2CCN(c3ccnc(Nc4ccc(F)cc4)n3)C2)c1`, in the assay with 4T1 [15], the “growth inhibition (GI)” value was “Active”. For the same molecule, the outcome with EpH4 [12], in the assay with EpH4 [13] and in the assay with EpH4 [14] was inactive.

For orientation: IC50 means the point on the concentration scale where inhibition reaches its midpoint. What is called Kd is the free concentration of one partner at which half of the binding sites on the other are occupied at equilibrium, for simple one-to-one binding. Low readings indicate higher affinity, high ones lower affinity.
